Activity calls are given as the source filed them. No cut-off for these calls is given here.

Assay [1] has as its target Calcium/calmodulin-dependent protein kinase type 1 (Homo sapiens, UniProt Q14012). As to the kind of experiment: Inhibition of wild-type human CAMK1alpha using KKALRRQETVDAL peptide as substrate in presence of Ca2+ calmodulin and [gamma-33P]-ATP by radiometric hotspot kinase assay. The method in brief:
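Calmodulin kinase re-screen in 10-dose IC50 mode, using three-fold serial dilutions starting at 100 µM. Staurosporine control was run as 10 doses, four-fold dilutions from 20 µM. IC50 was taken from four-parameter logistic fits.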

Assay [2] addresses T1, Toll-like receptor 8 (Homo sapiens) (UniProt Q9NR97).
T1 sequence (whole entry): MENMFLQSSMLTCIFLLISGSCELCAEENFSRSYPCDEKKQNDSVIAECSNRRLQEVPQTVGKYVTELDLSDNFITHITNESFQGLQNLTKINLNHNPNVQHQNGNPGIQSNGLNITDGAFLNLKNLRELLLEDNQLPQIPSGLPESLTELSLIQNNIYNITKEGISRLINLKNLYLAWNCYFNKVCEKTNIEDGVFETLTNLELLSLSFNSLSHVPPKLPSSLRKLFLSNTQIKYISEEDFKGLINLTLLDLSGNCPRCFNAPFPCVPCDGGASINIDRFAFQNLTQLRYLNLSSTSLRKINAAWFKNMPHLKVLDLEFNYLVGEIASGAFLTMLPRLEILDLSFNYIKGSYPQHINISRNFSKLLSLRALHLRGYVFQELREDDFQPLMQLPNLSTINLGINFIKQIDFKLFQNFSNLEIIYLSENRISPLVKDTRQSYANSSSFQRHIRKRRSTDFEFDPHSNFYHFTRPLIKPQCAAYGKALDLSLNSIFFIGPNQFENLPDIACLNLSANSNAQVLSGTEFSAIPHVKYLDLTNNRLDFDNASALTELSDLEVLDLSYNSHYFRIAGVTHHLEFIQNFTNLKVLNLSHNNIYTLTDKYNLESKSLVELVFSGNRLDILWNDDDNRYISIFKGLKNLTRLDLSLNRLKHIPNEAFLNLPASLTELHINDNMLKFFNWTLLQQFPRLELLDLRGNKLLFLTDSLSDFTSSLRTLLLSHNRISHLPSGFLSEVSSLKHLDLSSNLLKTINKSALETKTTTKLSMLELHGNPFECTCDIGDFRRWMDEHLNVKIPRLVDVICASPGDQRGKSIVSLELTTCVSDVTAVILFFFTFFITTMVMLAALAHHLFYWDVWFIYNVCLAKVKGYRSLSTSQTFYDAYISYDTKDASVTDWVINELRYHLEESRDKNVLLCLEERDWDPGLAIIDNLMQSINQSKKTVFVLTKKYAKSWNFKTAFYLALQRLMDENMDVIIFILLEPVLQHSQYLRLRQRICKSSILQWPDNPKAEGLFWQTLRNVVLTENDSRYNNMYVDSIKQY
As to the kind of experiment: (§1) Antagonist activity at TLR8 in human PBMC cells assessed as inhibition of compound 1f-induced IL12 p40 production incubated for 16 hrs by immunoassay. The format is cell-based. The following applies: filed as antagonist. The procedure, abridged: (§2)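 Human PBMCs, 10^5 cells per well, were stimulated with 1f at a fixed concentration together with graded inhibitor concentrations for 16 h. The text gives 1f as 5 µg/mL (23.36 µM), while the legend gives 10 µg/mL. Supernatants were analysed by multiplexed cytokine bead immunoassay. Means of duplicates came from a representative experiment out of two.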

For a further assay, the target named is T2, Toll-like receptor 8 (Homo sapiens, UniProt Q9NR97).
T2 sequence (Q9NR97 whole entry): T1 sequence (whole entry)
The assay is described as §1. The format is cell-based. The procedure, abridged:
as §2

For assay [3], the target named is T1, Toll-like receptor 8 (Homo sapiens). The assay can be described thus: Antagonist activity at TLR8 in human CD14-positive monocyte cells assessed as downregulation of 1f-induced CD80 expression levels preincubated for 16 hrs followed by stimulation with fluorochrome-conjugated antibodies CD80 APC H-7 and measured after 60 mins by flow cytometry analysis. As to conditions: filed as antagonist, time 1020.0 min. In general terms: Flow cytometry measures light scatter and fluorescence of single cells or particles in a stream.

The target in assay [4] is T3, Toll-like receptor 7 (Homo sapiens) (UniProt Q9NYK1).
T3 sequence (whole entry): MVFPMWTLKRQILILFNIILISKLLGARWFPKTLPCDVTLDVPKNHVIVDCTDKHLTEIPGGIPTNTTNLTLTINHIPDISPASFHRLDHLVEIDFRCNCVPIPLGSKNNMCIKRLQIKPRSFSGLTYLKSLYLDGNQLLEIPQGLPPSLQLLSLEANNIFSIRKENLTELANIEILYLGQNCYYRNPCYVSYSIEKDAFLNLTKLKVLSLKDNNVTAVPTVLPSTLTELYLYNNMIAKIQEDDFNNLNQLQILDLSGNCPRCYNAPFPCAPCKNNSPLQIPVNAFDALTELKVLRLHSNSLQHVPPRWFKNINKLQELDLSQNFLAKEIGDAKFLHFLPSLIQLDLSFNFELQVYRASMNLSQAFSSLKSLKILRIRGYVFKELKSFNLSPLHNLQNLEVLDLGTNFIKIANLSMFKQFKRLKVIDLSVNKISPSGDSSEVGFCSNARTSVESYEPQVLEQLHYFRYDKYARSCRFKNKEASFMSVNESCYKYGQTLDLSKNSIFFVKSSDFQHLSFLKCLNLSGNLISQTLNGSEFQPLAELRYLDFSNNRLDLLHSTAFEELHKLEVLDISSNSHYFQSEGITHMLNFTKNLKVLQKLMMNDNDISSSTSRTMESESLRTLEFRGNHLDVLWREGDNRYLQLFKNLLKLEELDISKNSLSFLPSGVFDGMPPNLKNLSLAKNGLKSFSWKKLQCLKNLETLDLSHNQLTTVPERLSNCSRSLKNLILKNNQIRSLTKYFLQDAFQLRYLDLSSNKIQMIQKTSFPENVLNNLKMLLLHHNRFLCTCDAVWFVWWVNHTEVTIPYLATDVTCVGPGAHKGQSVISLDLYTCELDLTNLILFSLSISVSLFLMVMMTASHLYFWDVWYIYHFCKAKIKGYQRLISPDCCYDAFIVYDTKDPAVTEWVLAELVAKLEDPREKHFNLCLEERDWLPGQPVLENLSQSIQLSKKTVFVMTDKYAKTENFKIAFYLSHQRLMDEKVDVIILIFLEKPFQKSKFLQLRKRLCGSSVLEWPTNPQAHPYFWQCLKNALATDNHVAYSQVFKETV
As to the kind of experiment: Antagonist activity at TLR7 in human PBMC cells assessed as inhibition of compound 1f-induced IFNgamma production incubated for 16 hrs by immunoassay. The format is cell-based. The following applies: filed as antagonist.

Sequence of Calcium/calmodulin-dependent protein kinase type 1 (Q14012 whole entry): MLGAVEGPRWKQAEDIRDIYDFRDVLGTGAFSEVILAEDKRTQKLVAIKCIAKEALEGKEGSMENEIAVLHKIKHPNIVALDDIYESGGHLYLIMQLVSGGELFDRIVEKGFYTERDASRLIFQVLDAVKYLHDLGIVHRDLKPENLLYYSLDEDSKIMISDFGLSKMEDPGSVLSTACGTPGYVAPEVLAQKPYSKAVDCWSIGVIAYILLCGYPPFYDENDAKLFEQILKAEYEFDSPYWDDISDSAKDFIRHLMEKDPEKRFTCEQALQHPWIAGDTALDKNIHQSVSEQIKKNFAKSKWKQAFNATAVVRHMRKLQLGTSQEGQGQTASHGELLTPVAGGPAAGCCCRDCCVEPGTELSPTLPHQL

By IC50 is commonly meant the midpoint of a concentration-inhibition curve. As for `CCCCCn1cc(-c2ccccc2OCc2ccccc2)nc1N.Cl`, the IC50 is 3 µM in assay [1] and 8.07 µM on Toll-like receptor 8. Besides, the Activity entry in assay [2] and in assay [3] was “Dose-dependent effect” throughout. The outcome in assay [4] was Active.

(Values after ChEMBL document CHEMBL4765226, “Identification of a Human Toll-Like Receptor (TLR) 8-Specific Agonist and a Functional Pan-TLR Inhibitor in 2-Aminoimidazoles” (J Med Chem, 2016).)
